Results on five molecules are retold here after ChEMBL document CHEMBL4765234 (J Med Chem, 2016).

pIC50: −log10 of the molar value.

In data set [1] the target is Free fatty acid receptor 1 (Homo sapiens, UniProt O14842). Nature of the data set: Displacement of [3H]-(S)-2-(6-((2',6'-dimethyl-4'-(3-(methylsulfonyl)propoxy)biphenyl-3-yl)methoxy)-2,3-dihydrobenzofuran-3-yl)acetic acid from human recombinant full-length GPR40 expressed in human HEK293 cell membrane assessed as Koff rate measured after 2 hrs by radioligand competitive assay. Format: cell membranes. As to conditions: filed as agonist.

Data set [2] is described as follows: Tmax in mouse at 3 mg/kg, po or 1 mg/kg, iv by LC/MS/MS analysis. Format: ADME, organism-based. As to conditions: in vivo. In a few lines:
(§1)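 Dosed to mice, rats or beagle dogs. Blood collected at selected time points with EDTA anticoagulant, processed to plasma and analysed by LC/MS/MS. Parameters obtained by noncompartmental analysis.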

A short description of data set [3]: Elimination half-life in mouse plasma at 3 mg/kg, po or 1 mg/kg, iv by LC/MS/MS analysis. Format: ADME, organism-based. In a few lines: as §1
Data set [4] can be described thus: Elimination half-life in dog plasma at 3 mg/kg, po or 1 mg/kg, iv by LC/MS/MS analysis. Format: ADME, organism-based, Canis lupus familiaris. In a few lines: as §1
Data set [5] deals with T1, Peroxisome proliferator-activated receptor delta (Homo sapiens) (UniProt Q03181).
T1 sequence (whole entry): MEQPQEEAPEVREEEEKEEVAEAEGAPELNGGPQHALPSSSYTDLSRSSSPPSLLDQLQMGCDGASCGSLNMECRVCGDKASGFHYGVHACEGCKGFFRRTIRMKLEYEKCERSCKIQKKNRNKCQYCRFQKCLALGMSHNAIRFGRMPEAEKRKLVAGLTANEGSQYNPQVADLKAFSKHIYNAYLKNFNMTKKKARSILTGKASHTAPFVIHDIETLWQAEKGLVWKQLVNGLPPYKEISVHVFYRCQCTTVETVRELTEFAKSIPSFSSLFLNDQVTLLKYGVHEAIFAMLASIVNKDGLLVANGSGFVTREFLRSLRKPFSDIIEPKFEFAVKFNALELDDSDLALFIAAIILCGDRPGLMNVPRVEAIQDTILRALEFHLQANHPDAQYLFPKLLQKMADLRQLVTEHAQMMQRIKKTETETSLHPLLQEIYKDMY
Nature of the data set: Agonist activity at human Gal4-fused PPARdelta LBD expressed in African green monkey CV1 cells cotransfected with pRL-SV40 plasmid assessed as maximum efficacy measured after 24 hrs by luciferase reporter gene assay relative to control. Format: cell-based. As to conditions: CV-1. In a few lines: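 CV1 African green monkey kidney cells were cotransfected, in DMEM with 5% charcoal-stripped FBS, with two plasmids: an SV40-driven Gal4 DBD–PPARα or PPARδ LBD hybrid, and a 5×Gal4-element firefly luciferase reporter. Cells were replated at 15000/well for 4 h, then exposed to 0.17 nM–10 μM in half-log steps for 24 h. Luciferase was read, normalized to maximum from 10 μM reference agonist, and fit by a 4-parameter model.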
In general terms: In a reporter assay the amount or activity of a reporter protein is the signal.

Data set [6] can be described thus: Tmax in rat at 3 mg/kg, po or 1 mg/kg, iv by LC/MS/MS analysis. Format: ADME, organism-based. The note with it: in vivo. In a few lines:
as §1

Data set [7] is described as follows: Oral bioavailability in mouse at 3 mg/kg by LC/MS/MS analysis. The note with it: in vivo. Format: ADME, organism-based. In a few lines: as §1
Data set [8] is described as follows: Elimination half-life in rat plasma at 3 mg/kg, po or 1 mg/kg, iv by LC/MS/MS analysis. Format: ADME, organism-based. As to conditions: read-out: beta t1/2 (converted). In a few lines: as §1
Data set [9] can be described thus: Cmax in mouse plasma at 3 mg/kg, po or 1 mg/kg, iv by LC/MS/MS analysis. Format: ADME, organism-based. The arrangement: dose 3 mg/kg. In a few lines: (§2)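 Mice, rats and beagle dogs were dosed. Blood was collected into EDTA at set time points and processed to plasma for LC/MS/MS bioanalysis. Parameters were derived by noncompartmental analysis.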
The nature of data set [10]: Clearance in mouse plasma at 3 mg/kg, po or 1 mg/kg, iv by LC/MS/MS analysis. Format: ADME, organism-based. In a few lines: as §2
A short description of data set [11]: Volume of distribution at steady state in dog at 3 mg/kg, po or 1 mg/kg, iv by LC/MS/MS analysis. Format: ADME, organism-based, Canis lupus familiaris. As to conditions: in vivo, read-out: Vdss. In a few lines:
as §1

A short description of data set [12]: Oral bioavailability in rat at 3 mg/kg by LC/MS/MS analysis. Format: ADME, organism-based. The note with it: in vivo. In a few lines:
as §1

A short description of data set [13]: Cmax in dog plasma at 3 mg/kg, po or 1 mg/kg, iv by LC/MS/MS analysis. Format: ADME, organism-based, Canis lupus familiaris. On the set-up: dose 3 mg/kg. In a few lines: as §2
A short description of data set [14]: Cmax in rat plasma at 3 mg/kg, po or 1 mg/kg, iv by LC/MS/MS analysis. Format: ADME, organism-based. The arrangement: dose 3 mg/kg. In a few lines: as §2
A short description of data set [15]: Half-life in rat at 3 mg/kg, po or 1 mg/kg, iv by LC/MS/MS analysis. Format: ADME, organism-based. As to conditions: in vivo. In a few lines:
as §1

Data set [16] in a line: Clearance in human hepatocytes by LC-MS/MS analysis. Format: ADME, cell-based, Hepatocyte.
Data set [17] in a line: Drug metabolism in dog plasma assessed as metabolite formation by LC-MS/MS analysis. Format: ADME, cell-free, Canis lupus familiaris.
Data set [18] in a line: Volume of distribution at steady state in mouse at 3 mg/kg, po or 1 mg/kg, iv by LC/MS/MS analysis. Format: ADME, organism-based. The note with it: in vivo, read-out: Vdss. In a few lines:
as §1

Data set [19] can be described thus: Drug metabolism in dog feces assessed as metabolite formation by LC-MS/MS analysis. Format: ADME, tissue-based, Canis lupus familiaris.
The nature of data set [20]: Volume of distribution at steady state in rat at 3 mg/kg, po or 1 mg/kg, iv by LC/MS/MS analysis. Format: ADME, organism-based. As to conditions: in vivo, read-out: Vdss. In a few lines: as §1
Data set [21] in a line: Tmax in dog at 3 mg/kg, po or 1 mg/kg, iv by LC/MS/MS analysis. Format: ADME, organism-based, Canis lupus familiaris. As to conditions: in vivo. In a few lines:
as §1

Data set [22] deals with Voltage-gated inwardly rectifying potassium channel KCNH2 (Homo sapiens, UniProt Q12809). Description: Inhibition of human ERG.
Data set [23] in a line: Clearance in dog plasma at 3 mg/kg, po or 1 mg/kg, iv by LC/MS/MS analysis. Format: ADME, organism-based, Canis lupus familiaris. In a few lines: as §2
Data set [24] can be described thus: Half-life in dog at 3 mg/kg, po or 1 mg/kg, iv by LC/MS/MS analysis. The note with it: in vivo. Format: ADME, organism-based, Canis lupus familiaris. In a few lines: as §1
Data set [25] is described as follows: Oral bioavailability in dog at 3 mg/kg by LC/MS/MS analysis. Format: ADME, organism-based, Canis lupus familiaris. As to conditions: in vivo. In a few lines:
as §1

Data set [26] can be described thus: Half-life in mouse at 3 mg/kg, po or 1 mg/kg, iv by LC/MS/MS analysis. Format: ADME, organism-based. As to conditions: in vivo. In a few lines:
as §1

Data set [27] in a line: Clearance in rat plasma at 3 mg/kg, po or 1 mg/kg, iv by LC/MS/MS analysis. Format: ADME, organism-based. In a few lines: as §2
Data set [28] in a line: Drug metabolism in dog hepatocytes assessed as taurine metabolite formation by LC-MS/MS analysis. Format: ADME, cell-based, Canis lupus familiaris, Hepatocyte.
The nature of data set [29]: Drug metabolism in rat hepatocytes assessed as N-dealkylation by LC-MS/MS analysis. Format: ADME, cell-based, Hepatocyte.
Data set [30] can be described thus: Drug metabolism in human hepatocytes assessed as N-dealkylation by LC-MS/MS analysis. Format: ADME, cell-based, Hepatocyte.
Data set [31] is described as follows: AUC in hyperglycemic Balb/c mouse plasma at 5.6 mg/kg measured upto 60 mins. Format: ADME, organism-based. On the set-up: dose 5.6 mg/kg, time <=60.
A short description of data set [32]: Drug metabolism in dog hepatocytes assessed as N-dealkylation by LC-MS/MS analysis. Format: ADME, cell-based, Canis lupus familiaris, Hepatocyte.
The nature of data set [33]: Drug metabolism in human hepatocytes assessed as glucuronidation by LC-MS/MS analysis. Format: ADME, cell-based, Hepatocyte.
Data set [34] in a line: Drug metabolism in rat hepatocytes assessed as taurine metabolite formation by LC-MS/MS analysis. Format: ADME, cell-based, Hepatocyte.
The nature of data set [35]: Drug metabolism in human hepatocytes assessed as taurine metabolite formation by LC-MS/MS analysis. Format: ADME, cell-based, Hepatocyte.

Chain of Voltage-gated inwardly rectifying potassium channel KCNH2 (Q12809 whole entry): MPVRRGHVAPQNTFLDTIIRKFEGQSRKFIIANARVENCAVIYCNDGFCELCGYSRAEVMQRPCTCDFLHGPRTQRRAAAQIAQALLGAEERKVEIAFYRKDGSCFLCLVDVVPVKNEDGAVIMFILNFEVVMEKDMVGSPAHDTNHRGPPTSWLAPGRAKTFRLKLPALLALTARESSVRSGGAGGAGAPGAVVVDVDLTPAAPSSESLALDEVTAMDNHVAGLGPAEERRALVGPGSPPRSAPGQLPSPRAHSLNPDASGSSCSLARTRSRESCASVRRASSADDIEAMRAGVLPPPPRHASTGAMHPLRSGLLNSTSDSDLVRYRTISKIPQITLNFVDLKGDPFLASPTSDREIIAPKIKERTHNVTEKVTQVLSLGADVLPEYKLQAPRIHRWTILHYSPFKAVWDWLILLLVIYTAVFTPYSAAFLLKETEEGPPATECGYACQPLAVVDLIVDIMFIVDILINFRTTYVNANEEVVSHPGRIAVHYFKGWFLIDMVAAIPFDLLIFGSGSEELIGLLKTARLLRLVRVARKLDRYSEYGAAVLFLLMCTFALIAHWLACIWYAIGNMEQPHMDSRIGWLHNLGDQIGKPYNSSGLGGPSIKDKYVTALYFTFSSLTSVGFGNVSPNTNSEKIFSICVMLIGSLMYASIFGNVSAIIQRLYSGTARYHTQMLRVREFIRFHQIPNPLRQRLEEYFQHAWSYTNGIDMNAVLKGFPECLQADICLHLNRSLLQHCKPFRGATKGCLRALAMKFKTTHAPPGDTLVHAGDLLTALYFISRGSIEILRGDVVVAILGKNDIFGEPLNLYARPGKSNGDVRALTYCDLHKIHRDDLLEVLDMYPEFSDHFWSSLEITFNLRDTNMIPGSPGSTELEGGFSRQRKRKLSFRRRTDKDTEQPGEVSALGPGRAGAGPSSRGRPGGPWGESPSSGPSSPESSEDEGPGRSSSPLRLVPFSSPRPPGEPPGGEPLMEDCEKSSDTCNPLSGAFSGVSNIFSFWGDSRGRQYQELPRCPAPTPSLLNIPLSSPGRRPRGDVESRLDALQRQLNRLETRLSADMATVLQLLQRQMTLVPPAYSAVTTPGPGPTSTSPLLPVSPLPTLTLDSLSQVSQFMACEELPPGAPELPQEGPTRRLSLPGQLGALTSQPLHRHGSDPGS
Chain of Free fatty acid receptor 1 (O14842 whole entry): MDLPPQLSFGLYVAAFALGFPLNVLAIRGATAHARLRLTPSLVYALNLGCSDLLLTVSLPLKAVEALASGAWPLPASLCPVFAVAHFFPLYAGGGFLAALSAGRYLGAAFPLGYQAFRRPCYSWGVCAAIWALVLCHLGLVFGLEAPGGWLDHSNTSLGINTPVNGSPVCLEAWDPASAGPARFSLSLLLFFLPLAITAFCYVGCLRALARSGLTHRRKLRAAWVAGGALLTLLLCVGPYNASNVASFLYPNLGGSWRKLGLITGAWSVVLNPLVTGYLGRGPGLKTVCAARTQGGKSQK

With `O=C(O)CCc1ccc(OCc2ccc(CN3CCC4(C=Cc5ccccc54)CC3)cc2)cc1F`, the K in data set [1] came to 0.0866 min⁻¹.

The term Tmax denotes the time at which the peak concentration occurs. In general, bioavailability refers to the share of a dose that reaches the circulation, judged against a reference dose that is usually intravenous. Broadly, the Cmax is the maximum level reached in the sampled fluid or tissue. As usually defined, the pIC50 is −log10 of the IC50, conventionally taken in molar units. For `CC#C[C@@H](CC(=O)O)c1ccc(OCc2ccc(CN3CCCc4cccc(OC)c43)s2)cc1`, the Tmax in data set [2] stood at 1 h; in data set [6] it was 36 min; in data set [21], 0.5 h. Moreover, the half-life is 252 min in [3]; 264 min in [4]; 336 min in data set [8]; 336 min in [15]; 264 min in [24]; 252 min in data set [26]. Besides, in [5], the Emax was 1%. Further, the bioavailability in data set [7] was 62%; in data set [12], 95%; in data set [25], 55%. The Cmax in data set [9] is 552 ng/mL; in [13], 2290 ng/mL; in data set [14], 4140 ng/mL. Further, the clearance in [10] was 15.4 mL/min/kg; in data set [23] it was 4.6 mL/min/kg; in [27], 3.8 mL/min/kg. Moreover, the Vd in data set [11] was determined as 1 L/kg; in data set [18], 3.9 L/kg; in [20], 1.2 L/kg. Besides, the CLH in [16] came to 0.17 h⁻¹. Besides, the figures for the Drug metabolism entry in [17] and in data set [19] were “Metabolite_Detected” and “Metabolite_Notdetected”, respectively. The same molecule showed a pIC50 in data set [22] of under 5.00.

A word on the AUC: it is the area under the concentration-time curve, a measure of exposure. With `CC#C[C@@H](CC(=O)O)c1ccc(OCc2ccc(CN3CCC4(CCc5ccccc54)CC3)s2)cc1`, the Tmax in data set [2] is 2 h; in data set [6] it was 30 min; in data set [21] it was 2 h. Further, the half-life in data set [3] is 102 min; in data set [4], 228 min; in data set [8] it was 120 min; in [15], 96 min; in data set [24] it was 228 min; in data set [26], 102 min. Also, in data set [5], the Emax turned out to be 2%. For the same molecule, the results for the bioavailability in data set [7], in data set [12] and in data set [25] were 21%, 46% and 17%, respectively. Besides, the results for the Cmax in [9], in data set [13] and in data set [14] were 184 ng/mL, 1100 ng/mL and 829 ng/mL, respectively. Besides, the Drug metabolism result in data set [28] is recorded as “Metabolite_Detected”; in data set [29], “Metabolite_Detected”; in data set [30] it was “Metabolite_Detected”; in data set [17], “Metabolite_Notdetected”; in [19] it was “Metabolite_Notdetected”; in data set [32] it was “Metabolite_Detected”. Moreover, the Drug metabolism result in data set [33], in data set [34] and in data set [35] was “Metabolite_Detected” each time. Besides, the clearance in [10] was 9.3 mL/min/kg; in data set [23], 2.2 mL/min/kg; in [27] it was 20 mL/min/kg. The Vd in [11] stood at 0.2 L/kg; in [18], 1.6 L/kg; in [20], 0.8 L/kg. For the same molecule, the AUC at 1 h in data set [31] was 898 ng·h/mL. In [16], the CLH was found to be 0.23 h⁻¹. Further, the pIC50 in data set [22] is under 5.00.

Turning to `CC#C[C@@H](CC(=O)O)c1ccc(OCc2ccc(CN3CCC4(C=Cc5ccccc54)CC3)s2)cc1`, the Drug metabolism entry in data set [28], in [29], in data set [30], in data set [32], in data set [33] and in data set [34] was “Metabolite_Detected” each time. In addition, the Drug metabolism entry in [35] is given as “Metabolite_Detected”.

In the case of `CC#C[C@@H](CC(=O)O)c1ccc(OCc2ccc(CN3CCC4(C=Cc5ccccc54)CC3)cc2)cc1` [LY2881835], in data set [5], the Emax came to 5%. Besides, the K in data set [1] came out at 0.00822 min⁻¹. The pIC50 in [22] is under 5.00.
